Data reported in ChEMBL document CHEMBL4041463, “Pyrazolo[1,5-a]pyridine-3-carboxamide hybrids: Design, synthesis and evaluation of anti-tubercular activity” (Eur J Med Chem, 2017).
≈ marks a conversion by molar mass, not a printed value.

What follows are compounds tested on Mycobacterium tuberculosis (assay: Antitubercular activity against Mycobacterium tuberculosis H37Rv measured on day 7 post dose by microplate alamar blue assay). Settings: 168 h.
Format: functional
In short: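 MABA against H37Rv in 7H12 medium, two-fold dilutions, final 0.05–5 or 0.004–1 µg/mL (DMSO stocks 5 or 2 mg/mL). Inoculum 2×10⁵ cfu/mL, 37 °C. On day 7, Tween 80 and Alamar Blue added; fluorescence (ex 530/em 590) read after 16–24 h. MIC = interpolated lowest concentration giving ≥90% fluorescence reduction versus bacteria-only controls. INH and RIF as controls.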
With `CCc1nn2ccc(Cl)cc2c1C(=O)NCc1ccc(-c2ccc(OC(F)(F)F)cc2)nc1` the MIC90 was 0.2 µg/mL (≈ 0.421 µM).
`CCc1nn2ccc(Cl)cc2c1C(=O)NCC1CCN(CC23CC4CC(CC(C4)C2)C3)CC1` showed an MIC90 greater than 1 µg/mL.
Work on `Cc1ccn2nc(C)c(C(=O)NCc3ccc(N4CCC(Oc5ccc(OC(F)(F)F)cc5)CC4)cc3)c2c1` yielded an MIC90 of 0.006 µg/mL (≈ 0.0111 µM).
`CCc1nn2ccc(Cl)cc2c1C(=O)NC/C=C(\C)CCC=C(C)C` gave an MIC90 of 0.17 µg/mL (≈ 0.472 µM).
`Cc1ccn2nc(C)c(C(=O)NCc3ccc(OC(F)(F)F)cc3)c2c1` showed an MIC90 of 0.91 µg/mL (≈ 2.5 µM).
`NNC(=O)c1ccncc1` [ISONIAZID] showed an MIC90 of 0.1 µg/mL (≈ 0.729 µM).
Work on `CO[C@H]1/C=C/O[C@@]2(C)Oc3c(C)c(O)c4c(O)c(c(/C=N/N5CCN(C)CC5)c(O)c4c3C2=O)NC(=O)/C(C)=C\C=C\[C@H](C)[C@H](O)[C@@H](C)[C@@H](O)[C@@H](C)[C@H](OC(C)=O)[C@@H]1C` [RIFAMPIN] yielded an MIC90 of 0.003 µg/mL (≈ 0.00365 µM).
